Test results published in ChEMBL document CHEMBL1789904, “Imaging of Plasmodium liver stages to drive next-generation antimalarial drug discovery” (Science, 2011).

Tested on: Plasmodium yoelii
Experiment: NOVARTIS: Antimalarial liver stage activity measured as reduction in Plasmodium yoelii schizont area in HepG2-A16-CD81 cells by immuno-fluorescence, and median schizont size at 10uM compound concentration
Assay type: functional, organism-based
Details: for IC50: Plasmodium yoelii, HepG2-A16-CD81
Procedure, shortened: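 Host and parasite nuclei stained with Hoechst 33342, parasites with αPyHSP70 antibody; 25 images per well by high-content imaging; median parasite (schizont) area measured by automated image analysis, ~50 schizonts per experiment, two or more independent experiments.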

c1ccc2cc3c(N4CCN(CCN5CCN(c6ccnc7cc8ccccc8cc67)CC5)CC4)ccnc3cc2c1
Schizont size: 135.69 um | IC50: 2910 nM

O=[N+]([O-])c1ccc(N2CCCN(C(=S)Nc3ccc(F)cc3Br)CC2)nc1
Schizont size: 120.24 um | IC50: 4620 nM

CCOC(=O)c1c(CSc2ccccc2)oc2cc(CN(C)C)c(O)c(Cl)c12
Schizont size: 188.08 um | IC50: 7200 nM

COc1ccc(-c2c(C(F)(F)F)nn(C)c2NC(=O)Nc2ccc(F)cc2F)cc1
Schizont size: 103.33 um | IC50: 3450 nM

CCc1ccccc1N=C1c2c(cccc2[N+](=O)[O-])C(=O)C1C(C)=O (configuration not stated)
Schizont size: 83.4 um | IC50: 2030 nM

CCOC(=O)c1c(NC(C)=O)sc2c1CCN(C(C)C)C2
Schizont size: 93.21 um | IC50: 3010 nM

O=C(c1cccc(Cl)c1)N1CCN(c2ccc([N+](=O)[O-])c(NC3CC3)c2)CC1
Schizont size: 102.71 um | IC50: 3200 nM

O=C(O)Cn1cnc2nc3n(c2c1=O)CCC3
Schizont size: 183.18 um | IC50: > 770 nM

Oc1cccc(Nc2nc(NCC3CCCO3)c3ccccc3n2)c1 (configuration not stated)
Schizont size: 74.32 um | IC50: 1040 nM

CCOC(=O)C1=C(c2ccccc2)N=c2sc(=Cc3cc(C)n(-c4ccc(F)cc4)c3C)c(=O)n2C1c1cccc(OC)c1OC (configuration not stated)
Schizont size: 106.25 um | IC50: 2450 nM

OC(CNC1CCCCC1)Cn1c2ccccc2c2ccccc21 (configuration not stated)
Schizont size: 143.41 um | IC50: 3920 nM

Cc1cc(OC(C)C(=O)N2CCc3ccccc32)ccc1Cl (configuration not stated)
Schizont size: 59.6 um | IC50: 776 nM

O=C(Nc1ccc(-c2nc3cc(NC(=O)c4ccc(Br)o4)ccc3[nH]2)cc1)c1ccc(Br)o1
Schizont size: 101.14 um | IC50: 812 nM

O=C(c1cccc([N+](=O)[O-])c1)c1ccc(Cl)c(Cl)c1
Schizont size: 108.65 um | IC50: 3810 nM

c1ccc(Nc2ccnc(Nc3ccccc3)n2)cc1
Schizont size: 92.37 um | IC50: 1480 nM

CCN(CC)CCN(Cc1cc2ccc(C)cc2[nH]c1=O)C(=S)NC(C)c1ccccc1 (configuration not stated)
Schizont size: 66.17 um | IC50: 883 nM

COC(=O)C1=C(C)NC2=C(C(=O)CC(c3ccccc3Cl)C2)C1c1ccc([N+](=O)[O-])cc1 (configuration not stated)
Schizont size: 61.06 um | IC50: 842 nM

COc1ccc(C2CC(=O)C3=C(C2)NC(C)=C(C(=O)OC(C)C)C3c2cccc(C)c2)cc1OC (configuration not stated)
Schizont size: 90.91 um | IC50: 1840 nM

Cc1cc(Nc2cccc(F)c2)nc(NCc2ccccc2)n1
Schizont size: 73.06 um | IC50: 1110 nM

CC1CC(N(C(=O)c2ccc(Cl)cc2Cl)c2ccccc2)c2ccccc2N1C(=O)c1ccc(Cl)cc1 (configuration not stated)
Schizont size: 110.64 um | IC50: 3640 nM

CC(C)c1nc(N2CCN(C(=O)Nc3ccccc3)CC2)c(C#N)c2c1COC(C)(C)C2
Schizont size: 82.25 um | IC50: 1020 nM

CC(=O)N(C)C1=C(N2CCCC2)C(=O)c2ccccc2C1=O
Schizont size: 123.79 um | IC50: 4950 nM

Br.O=C(Cn1ccc(=NCc2ccccc2)cc1)c1ccc(I)cc1
Schizont size: 44.99 um | IC50: 825 nM

COc1ccc(C2CC(=O)C3=C(C2)NC(C)=C(C(=O)OC2CCCC2)C3c2cccc(C)c2)cc1OC (configuration not stated)
Schizont size: 66.8 um | IC50: 779 nM

CC(=O)N1c2ccc(C)cc2C(C)(c2ccccc2)CC1(C)C (configuration not stated)
Schizont size: 105.42 um | IC50: 1250 nM

CCOc1ccc2[nH]c(=O)c(CN(CCN(CC)CC)C(=S)NCCCN(CC)CC)cc2c1
Schizont size: 120.76 um | IC50: 2170 nM

CCCCCCCCn1c(C)[n+](CC)c2cc(C(=O)OCC)ccc21.[I-]
Schizont size: 63.77 um | IC50: 990 nM

FC(F)(F)c1ccccc1NC(=S)N1CCCN(c2nc3ccc(Cl)cc3s2)CC1
Schizont size: 91.85 um | IC50: 1620 nM

Cc1ccc(-c2cn3c([n+]2-c2ccccc2)SCC3)cc1.[Br-]
Schizont size: 62.52 um | IC50: 1090 nM

C=CC[N+]1(CC#Cc2cccc3ccccc23)CCCCC1.[Br-]
Schizont size: 80.06 um | IC50: 908 nM

CCCCCCOc1ccc(C(C)=NNC2=NCCN2)cc1[N+](=O)[O-]
Schizont size: 60.96 um | IC50: 784 nM

Brc1ccc(-c2cn3c([n+]2-c2ccccc2)SCC3)cc1.[Br-]
Schizont size: 78.7 um | IC50: 828 nM

Fc1ccc(Nc2nc(NCc3ccccc3)c3ccccc3n2)cc1
Schizont size: 154.58 um | IC50: 3790 nM

COc1ccc(C2CC(=O)C3=C(C2)NC(C)=C(C(=O)OC2CCCC2)C3c2ccc([N+](=O)[O-])cc2)cc1OC (configuration not stated)
Schizont size: 103.85 um | IC50: 3920 nM

O=C(Nc1ccc(-c2nc3cc(NC(=O)c4cccc([N+](=O)[O-])c4)ccc3[nH]2)cc1)c1cccc([N+](=O)[O-])c1
Schizont size: 101.45 um | IC50: > 940 nM

O=C(c1ccc([N+](=O)[O-])cc1)c1ccc(Cl)c(Cl)c1
Schizont size: 109.39 um | IC50: 1640 nM

CCC(=O)NC(c1ccccc1Cl)c1cc(Cl)c2cccnc2c1O (configuration not stated)
Schizont size: 55.11 um | IC50: 1010 nM

Nc1cccc(C(=O)Nc2ccc(Oc3cccc(Oc4ccc(NC(=O)c5cccc(N)c5)cc4)c3)cc2)c1
Schizont size: 90.81 um | IC50: 1760 nM

O=[N+]([O-])c1cc(C(F)(F)F)ccc1N1CCCN(C(=S)Nc2ccccc2)CC1
Schizont size: 93.73 um | IC50: 2230 nM

CCN1CCN(c2cc(C)c3cc(NC(=O)c4cc(OC)cc(OC)c4)ccc3n2)CC1
Schizont size: 113.77 um | IC50: 3740 nM

CN(C)CCCN(Cc1cc2cc3c(cc2[nH]c1=O)OCO3)C(=S)Nc1cccc(Cl)c1
Schizont size: 60.22 um | IC50: 818 nM

COc1ccc2c(C)nc(Nc3nc(C)cc(-c4ccccc4)n3)nc2c1
Schizont size: 170.24 um | IC50: 6660 nM

CCCCOc1ccc(N(C(C)=O)C2=C(N3CCOCC3)C(=O)c3ccccc3C2=O)cc1
Schizont size: 74.84 um | IC50: 1790 nM

CSc1nnc(-c2cccc([N+](=O)[O-])c2)n1Cc1ccccc1
Schizont size: 97.38 um | IC50: 2510 nM

CC(C)NCC(O)Cn1c2ccc(Cl)cc2c2cc(Cl)ccc21 (configuration not stated)
Schizont size: 88.41 um | IC50: 2970 nM

[Cl-].c1ccc(Cc2cc[n+](Cc3ccccc3)cc2)cc1
Schizont size: 127.34 um | IC50: 4520 nM

CCc1cc2c(cc1-c1csc(NC(=N)N)n1)C(C)(C)CCC2(C)C
Schizont size: 92.27 um | IC50: 2900 nM

CC(=O)N(C1=C(N2CCOCC2)C(=O)c2ccccc2C1=O)c1cccc(Cl)c1
Schizont size: 43.73 um | IC50: 744 nM

Cc1ccc(Nc2cc(C)nc(NCc3ccccc3)n2)c(C)c1
Schizont size: 89.14 um | IC50: 1300 nM

Cc1cccc(-c2cc3nc(C)c(C)c(O)n3n2)c1
Schizont size: 67.43 um | IC50: 1100 nM

Cl.Nc1ccc(N2CCCCCC2)cc1
Schizont size: 77.66 um | IC50: 1950 nM

Cc1ncc(CCCCN(C)C)c2c1[nH]c1ccccc12
Schizont size: 132.56 um | IC50: 2770 nM

CCC[n+]1cccc2ccc3cccnc3c21
Schizont size: 43.42 um | IC50: 903 nM

Cc1cn2c3ccccc3n(CCN3CCCC3)c2n1
Schizont size: 126.09 um | IC50: 1070 nM

CC(=O)Nc1nc(C)c(-c2csc(Nc3ccc(C)cc3)n2)s1
Schizont size: 104.48 um | IC50: 1890 nM

N#CC1=C(N)Oc2c3c(c4ccccc4c2C1c1ccc(F)cc1)C(c1ccc(F)cc1)C(C#N)=C(N)O3 (configuration not stated)
Schizont size: 105.63 um | IC50: 3930 nM
